Square brackets hold non-standard residues; d marks the D form. Peptide text beside a SMILES is read from it. * marks the point of attachment. Cbz = O=C(OCc1ccccc1)*
Assays:
[1] = biological target: T1, Endothelin receptor type B (Homo sapiens, UniProt P24530); experiment: Inhibitory concentration against Endothelin B receptor
T1 sequence (P24530 whole entry): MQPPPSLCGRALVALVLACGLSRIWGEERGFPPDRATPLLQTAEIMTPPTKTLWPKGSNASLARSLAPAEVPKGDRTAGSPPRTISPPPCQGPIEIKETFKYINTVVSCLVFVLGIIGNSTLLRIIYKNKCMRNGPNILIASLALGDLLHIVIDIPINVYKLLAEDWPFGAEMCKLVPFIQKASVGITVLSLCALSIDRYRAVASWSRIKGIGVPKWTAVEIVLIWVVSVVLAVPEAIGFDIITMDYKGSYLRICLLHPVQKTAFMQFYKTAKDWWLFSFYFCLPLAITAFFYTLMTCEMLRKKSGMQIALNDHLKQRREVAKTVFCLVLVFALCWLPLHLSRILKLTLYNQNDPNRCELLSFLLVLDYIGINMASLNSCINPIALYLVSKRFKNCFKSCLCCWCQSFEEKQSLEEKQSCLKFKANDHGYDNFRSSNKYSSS

[2] = biological target: T2, Endothelin-1 receptor (Homo sapiens) (UniProt P25101); experiment: Inhibition of [125]ET-1 binding to human ETA receptor expressed in vero cells at 10E-4 M concentration; assay type: cell-based
T2 sequence (whole entry): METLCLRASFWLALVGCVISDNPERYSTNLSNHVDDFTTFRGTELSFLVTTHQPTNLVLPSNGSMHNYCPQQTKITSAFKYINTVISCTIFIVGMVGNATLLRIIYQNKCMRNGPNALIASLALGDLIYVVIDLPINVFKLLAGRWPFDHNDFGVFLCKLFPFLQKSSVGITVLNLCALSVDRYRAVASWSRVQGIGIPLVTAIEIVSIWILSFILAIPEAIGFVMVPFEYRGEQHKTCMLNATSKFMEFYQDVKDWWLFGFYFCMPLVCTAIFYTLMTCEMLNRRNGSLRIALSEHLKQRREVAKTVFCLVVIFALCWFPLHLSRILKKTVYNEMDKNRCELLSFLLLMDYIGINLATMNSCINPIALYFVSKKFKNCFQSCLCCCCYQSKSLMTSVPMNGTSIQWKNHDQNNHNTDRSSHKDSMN
Summary of the method: (§1)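 Vero (green monkey renal) cells grown as monolayers at 37 °C in MEM with 10% FBS, nonessential amino acids and penicillin/streptomycin under 5% CO2. Whole-cell binding was done in triplicate (2 × 10^5 cells/well) in HEPES-buffered saline at pH 7.4 with 50 pM [125I]ET-1 for 1 h. Nonspecific binding was defined with 500 nM ET-1. Compounds were tested at ca. 10^-10–10^-4 M. Bound radioactivity was collected by filtration and counted.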

Endothelin-1 receptor [3] = biological target: T3, Endothelin-1 receptor (Rattus norvegicus, UniProt P26684); experiment: Ability to displace [125I]ET1 from the rat endothelin A receptor expressed in rat aorta smooth muscle cells.; assay type: cell-based
T3 sequence (P26684 whole entry): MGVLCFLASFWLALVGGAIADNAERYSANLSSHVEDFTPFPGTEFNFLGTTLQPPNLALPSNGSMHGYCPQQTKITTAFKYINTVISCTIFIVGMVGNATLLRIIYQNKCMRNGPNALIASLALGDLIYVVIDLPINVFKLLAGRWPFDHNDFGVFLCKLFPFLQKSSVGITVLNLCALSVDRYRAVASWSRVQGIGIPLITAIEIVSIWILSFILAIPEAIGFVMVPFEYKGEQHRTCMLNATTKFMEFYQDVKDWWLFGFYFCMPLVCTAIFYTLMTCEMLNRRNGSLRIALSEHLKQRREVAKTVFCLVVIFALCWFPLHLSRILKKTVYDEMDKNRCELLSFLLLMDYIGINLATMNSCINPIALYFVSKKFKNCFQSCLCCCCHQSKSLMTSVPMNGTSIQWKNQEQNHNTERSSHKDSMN

Endothelin-1 receptor [4] = biological target: T4, Endothelin-1 receptor (Homo sapiens, UniProt P25101); experiment: Inhibition of [125]ET-1 binding to human Endothelin A receptor expressed in vero cells; assay type: cell-based; summary of the method: as §1
T4 sequence (P25101 whole entry): T2 sequence (whole entry)

[5] = biological target: T2, Endothelin-1 receptor (Homo sapiens); settings: Vero

Compound `CCCCC1=C(C(=O)O)[C@@H](c2ccc3c(c2)OCO3)Oc2ccc(OC(C)C)cc21` has an IC50 [1] of 400 nM.
In the case of `CCOc1cc(N2CCOCC2)c(OCC)cc1NS(=O)(=O)c1ccc(OC)cc1`, the inhibition [2] is reported as 77%.
`COc1ccc(C/C(C(=O)c2ccc(OC)cc2)=C(/C(=O)O)c2ccc3c(c2)OCO3)cc1` gave an IC50 (Endothelin-1 receptor [3]) of 1.8 nM.
For `COC(=O)CCCCOc1cc(C/C(C(=O)c2ccc(OC)cc2)=C(/C(=O)O)c2ccc3c(c2)OCO3)cc(OC)c1OC`, the IC50 (Endothelin-1 receptor [3]) was 0.05 nM.
`COc1ccc(C(=O)/C(Cc2ccc(-c3ccccc3)cc2)=C(\C(=O)O)c2ccc3c(c2)OCO3)cc1` gave an IC50 (Endothelin-1 receptor [3]) of 200 nM.
Work on `CCOc1ccc2c(c1)[C@@H](c1ccc(OC)cc1OCC(=O)O)N(CC(=O)O)[C@@H]2c1ccc2c(c1)OCO2` yielded an IC50 (Endothelin-1 receptor [3]) of 5.4 nM.
For `CCOc1cc(C/C(C(=O)c2ccc(OC)cc2)=C(/C(=O)O)c2ccc3c(c2)OCO3)cc(OCC)c1OCC`, the IC50 (Endothelin-1 receptor [3]) was 0.12 nM.
In the case of `COc1ccc([C@@H]2[C@@H](CC(=O)O)[C@H](c3ccc4c(c3)OCO4)CN2CC(N)=O)cc1`, the IC50 (Endothelin-1 receptor [3]) is reported as 2030 nM.
With `COc1ccc(C(=O)/C(Cc2cccc(OC)c2)=C(\C(=O)O)c2ccc3c(c2)OCO3)cc1` the IC50 [1] was 260 nM and the IC50 (Endothelin-1 receptor [3]) was 3 nM.
With `COc1cccc(C(=O)/C(Cc2ccccc2)=C(\C(=O)O)c2ccc3c(c2)OCO3)c1` the IC50 (Endothelin-1 receptor [3]) was 500 nM.
For `CCOc1ccc2c(c1)[C@@H](c1ccc(OC)cc1)N(CC(=O)O)[C@@H]2c1ccc2c(c1)OCO2`, the IC50 (Endothelin-1 receptor [3]) was 96 nM.
Compound `COc1ccc([C@H]2[C@H](C(=O)O)[C@@H](c3ccc4c(c3)OCO4)CN2CC(=O)NC(Cc2ccccc2)c2ccccc2)cc1` (stereo partly drawn) has an IC50 (Endothelin-1 receptor [3]) of 3.9 nM.
Compound `COc1ccc(C(=O)/C(Cc2cccc3ccccc23)=C(\C(=O)O)c2ccc3c(c2)OCO3)cc1` has an IC50 (Endothelin-1 receptor [3]) of 14 nM.
With `CCCCN(CCCC)C(=O)CN1C[C@H](c2ccc3c(c2)OCO3)[C@@H](CC(=O)O)[C@@H]1c1ccc(OC)cc1` the IC50 [1] was 5100 nM and the IC50 (Endothelin-1 receptor [3]) was 0.5 nM.
Compound `CCCCN(CCCC)C(=O)CN1C[C@H](c2ccc3c(c2)OCO3)[C@@H](C(=O)O)[C@@H]1CCCCC(C)C` has an IC50 (Endothelin-1 receptor [3]) of 0.29 nM.
Work on `COc1ccc(NC(=O)CC(CC(=O)O)c2cc(OC)c(OC)c(OC)c2)cc1` (stereo not drawn) yielded an inhibition [2] of 60%.
For `COc1ccc([C@H]2[C@H](C(=O)O)[C@@H](c3ccc4c(c3)OCO4)CN2CC(=O)Nc2cccc(C)c2C)cc1`, the IC50 (Endothelin-1 receptor [3]) was 16 nM.
In the case of `COc1cc(/C(C(=O)O)=C(\CC2CCCCC2)C(=O)c2ccc3c(c2)OCCO3)cc2c1OCO2`, the IC50 (Endothelin-1 receptor [3]) is reported as 3.5 nM.
`COC1=C(C(=O)O)[C@H](c2ccc3c(c2)OCO3)Oc2ccc(OC(C)C)cc21` was tested, and the IC50 (Endothelin-1 receptor [3]) was 5.2 nM.
For `CCc1ccc(C(=O)/C(Cc2ccccc2)=C(\C(=O)O)c2ccc3c(c2)OCO3)cc1`, the IC50 (Endothelin-1 receptor [3]) was 630 nM.
In the case of `CCCCC1=C(C(=O)O)C(c2ccc3c(c2)OCO3)Oc2ccc(OC(C)C)cc21` (stereo not drawn), the IC50 (Endothelin-1 receptor [3]) is reported as 410 nM.
With `CC(C)C(NC(=O)OCc1ccccc1)C(=O)NC(Cc1ccc(O)cc1)C(=O)O` (stereo not drawn) (Cbz-Val-Tyr-OH; configuration not given here) the IC50 (Endothelin-1 receptor [4]) was 220 nM.
`C/C=C/CC[C@H]1[C@H](C(=O)O)[C@@H](c2ccc3c(c2)OCO3)CN1CC(=O)N(CCCC)CCCC` was tested, and the IC50 (Endothelin-1 receptor [3]) was 0.78 nM.
Compound `COc1ccc(C(=O)/C(Cc2ccccc2)=C(\C(=O)O)c2cc(OC)c3c(c2)OCO3)cc1` has an IC50 (Endothelin-1 receptor [3]) of 6.7 nM.
Work on `COc1ccc(C(=O)/C(Cc2ccccc2)=C(\C(=O)O)c2ccc3c(c2)OCO3)cc1OC` yielded an IC50 (Endothelin-1 receptor [3]) of 11 nM.
With `COc1ccc([C@H]2[C@H](C(=O)O)[C@@H](c3ccc4c(c3)OCO4)CN2CC(=O)NC(c2ccccc2)C(C)C)cc1` (stereo partly drawn) the IC50 (Endothelin-1 receptor [3]) was 0.7 nM.
`COC(=O)c1cc(S(=O)(=O)Nc2cccc(-c3cnco3)c2)oc1C` showed an IC50 (Endothelin-1 receptor [4]) of 6200 nM.
`CC(C)C[C@@H]1NC(=O)[C@@H](C(C)C)NC(=O)[C@@H]2CCCN2C(=O)[C@@H](CC(=O)O)NC(=O)[C@@H](Cc2c[nH]c3ccccc23)NC1=O` (cyclo(L[dW][dD]P[dV])) showed an IC50 [5] of 25 nM.
`CCCNC(=O)CN1C[C@@H](c2ccc3c(c2)OCO3)[C@H](C(=O)O)[C@H]1c1ccc(OC)cc1` was tested, and the IC50 (Endothelin-1 receptor [3]) was 45.3 nM.
`COc1ccc(C(=O)/C(Cc2ccc(Cl)cc2)=C(\C(=O)O)c2ccc3c(c2)OCO3)cc1` gave an IC50 (Endothelin-1 receptor [3]) of 110 nM.
For `COc1ccc(C(=O)/C(Cc2cc(OC)c(OC)c(OC)c2)=C(\C(=O)O)c2cc(OC)c3c(c2)OCO3)cc1`, the IC50 (Endothelin-1 receptor [3]) was 0.5 nM.

— ChEMBL document CHEMBL1139440, “Chemical function based pharmacophore generation of endothelin-A selective receptor antagonists” (J Med Chem, 2004)
